Reference: ChEMBL document CHEMBL4261600 (Eur J Med Chem, 2018)

Tests used:
[1] = molecular target: 1-phosphatidylinositol 3-phosphate 5-kinase (Homo sapiens) (UniProt Q9Y2I7); experiment: Binding affinity to wild-type human partial length PIKFYVE (F1512 to C2098 residues) expressed in mammalian expression system assessed as remaining unbound target protein level at 1000 nM by Kinomescan method relative to control
[2] = molecular target: Serine/threonine-protein kinase VRK2 (Homo sapiens) (UniProt Q86Y07); experiment: Binding affinity to wild-type human partial length VRK2 (M1 to T336 residues) expressed in mammalian expression system assessed as remaining unbound target protein level at 1000 nM by Kinomescan method relative to control
[3] = molecular target: Serine/threonine-protein kinase D3 (Homo sapiens) (UniProt O94806); experiment: Binding affinity to wild-type human partial length PRKD3 (S543 to E863 residues) expressed in bacterial expression system assessed as remaining unbound target protein level at 1000 nM by Kinomescan method relative to control
[4] = molecular target: NT-3 growth factor receptor (Homo sapiens) (UniProt Q16288); experiment: Binding affinity to wild-type human partial length TRKC (Q531 to G825 residues) expressed in mammalian expression system assessed as remaining unbound target protein level at 1000 nM by Kinomescan method relative to control
[5] = molecular target: Bone morphogenetic protein receptor type-1A (Homo sapiens) (UniProt P36894); experiment: Binding affinity to wild-type human partial length BMPR1A (Q214 to I532 residues) expressed in bacterial expression system assessed as remaining unbound target protein level at 1000 nM by Kinomescan method relative to control
Procedure, shortened: (§1)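 Profiled in a KINOMEscan binding panel with the inhibitor at a single concentration of 1 μM. Binding to each kinase was read out as percent of control, relative to a DMSO control. Strong binders were defined as those with a percent control value below 1.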

[6] = molecular target: Platelet-derived growth factor receptor beta (Homo sapiens) (UniProt P09619); experiment: Binding affinity to wild-type human partial length PDGFRB (V582 to Y1009 residues) expressed in bacterial expression system assessed as remaining unbound target protein level at 1000 nM by Kinomescan method relative to control
Procedure, shortened: (§2)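 KINOMEscan binding panel of 468 kinases/mutants. Inhibitor was tested at a single concentration of 1 μM. Binding is reported as percent of control, defined relative to a DMSO control.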

[7] = molecular target: NUAK family SNF1-like kinase 2 (Homo sapiens) (UniProt Q9H093); experiment: Binding affinity to wild-type human partial length SNARK (P22 to A333 residues) expressed in mammalian expression system assessed as remaining unbound target protein level at 1000 nM by Kinomescan method relative to control
[8] = tested on: Tyrosine-protein kinase ABL1 (Homo sapiens), P00519 [F317L]; experiment: Binding affinity to human non-phosphorylated ABL1 F317L mutant (S229 to K512 residues) expressed in mammalian expression system assessed as remaining unbound target protein level at 1000 nM by Kinomescan method relative to control
Procedure, shortened: (§3)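 KINOMEscan competition-binding profiling across the panel of 468 kinases and mutants, with inhibitor tested at 1 μM. Binding is expressed as percent of control, with DMSO as the reference control.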

[9] = molecular target: Leukocyte tyrosine kinase receptor (Homo sapiens) (UniProt P29376); experiment: Binding affinity to wild-type human partial length LTK (P422 to S744 residues) expressed in bacterial expression system assessed as remaining unbound target protein level at 1000 nM by Kinomescan method relative to control; procedure, shortened: as §2
[10] = molecular target: Ribosomal protein S6 kinase alpha-5 (Homo sapiens) (UniProt O75582); experiment: Binding affinity to wild-type human partial length C-terminal RPS6KA5 kinase domain 2 (V390 to T718 residues) expressed in bacterial expression system assessed as remaining unbound target protein level at 1000 nM by Kinomescan method relative to control; procedure, shortened: as §1
[11] = molecular target: Wee1-like protein kinase 2 (Homo sapiens) (UniProt P0C1S8); experiment: Binding affinity to wild-type human partial length WEE2 (M204 to K492 residues) expressed in bacterial expression system assessed as remaining unbound target protein level at 1000 nM by Kinomescan method relative to control
[12] = tested on: Phosphatidylinositol 4,5-bisphosphate 3-kinase catalytic subunit alpha isoform (Homo sapiens), P42336 [E545A]; experiment: Binding affinity to human partial length PIK3CA E545A mutant (R108 to N1068 residues) expressed in mammalian expression system assessed as remaining unbound target protein level at 1000 nM by Kinomescan method relative to control; procedure, shortened: as §3
[13] = molecular target: CDK9/cyclin T1 (Homo sapiens, UniProt P50750); experiment: Inhibition of recombinant full length His-tagged human CDK9/CyclinT1 expressed in baculovirus expression system
[14] = molecular target: 5'-AMP-activated protein kinase catalytic subunit alpha-1 (Homo sapiens) (UniProt Q13131); experiment: Binding affinity to wild-type human partial length AMPK alpha1 (M1 to E306 residues) expressed in bacterial expression system assessed as remaining unbound target protein level at 1000 nM by Kinomescan method relative to control
Procedure, shortened: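 KINOMEscan competition binding profile across a panel of 468 kinases and mutants, with the inhibitor tested at a single concentration of 1 μM. Binding is reported as percent of control, meaning signal relative to a DMSO control.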

[15] = molecular target: Inhibitor of nuclear factor kappa-B kinase subunit alpha (Homo sapiens) (UniProt O15111); experiment: Binding affinity to wild-type human full length IKK-alpha (M1 to E745 residues) expressed in mammalian expression system assessed as remaining unbound target protein level at 1000 nM by Kinomescan method relative to control
Procedure, shortened: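 Single-point competition binding screen across a panel of 468 kinases and mutants, with the inhibitor at 1 μM. Binding is read out as percent of a DMSO control, and targets below 1 percent control were classed as strong binders.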

[16] = tested on: Epidermal growth factor receptor (Homo sapiens), P00533 [G719C]; experiment: Binding affinity to human partial length EGFR G719C mutant (R669 to V1011 residues) expressed in bacterial expression system assessed as remaining unbound target protein level at 1000 nM by Kinomescan method relative to control; procedure, shortened: as §3
[17] = molecular target: Serine/threonine-protein kinase SIK1 (Homo sapiens) (UniProt P57059); experiment: Binding affinity to wild-type human partial length SIK (M1 to Y304 residues) expressed in bacterial expression system assessed as remaining unbound target protein level at 1000 nM by Kinomescan method relative to control
[18] = molecular target: Serine/threonine-protein kinase PLK2 (Homo sapiens) (UniProt Q9NYY3); experiment: Binding affinity to wild-type human partial length PLK2 (H58 to F354 residues) expressed in mammalian expression system assessed as remaining unbound target protein level at 1000 nM by Kinomescan method relative to control
[19] = molecular target: Cyclin-dependent kinase-like 3 (Homo sapiens) (UniProt Q8IVW4); experiment: Binding affinity to wild-type human partial length CDKL3 (M1 to D327 residues) expressed in bacterial expression system assessed as remaining unbound target protein level at 1000 nM by Kinomescan method relative to control
[20] = molecular target: Tyrosine-protein kinase Tec (Homo sapiens) (UniProt P42680); experiment: Binding affinity to wild-type human partial length TEC (L341 to D620 residues) expressed in bacterial expression system assessed as remaining unbound target protein level at 1000 nM by Kinomescan method relative to control

Chain of Leukocyte tyrosine kinase receptor (Homo sapiens) (P29376 whole entry, the tested form may be a part): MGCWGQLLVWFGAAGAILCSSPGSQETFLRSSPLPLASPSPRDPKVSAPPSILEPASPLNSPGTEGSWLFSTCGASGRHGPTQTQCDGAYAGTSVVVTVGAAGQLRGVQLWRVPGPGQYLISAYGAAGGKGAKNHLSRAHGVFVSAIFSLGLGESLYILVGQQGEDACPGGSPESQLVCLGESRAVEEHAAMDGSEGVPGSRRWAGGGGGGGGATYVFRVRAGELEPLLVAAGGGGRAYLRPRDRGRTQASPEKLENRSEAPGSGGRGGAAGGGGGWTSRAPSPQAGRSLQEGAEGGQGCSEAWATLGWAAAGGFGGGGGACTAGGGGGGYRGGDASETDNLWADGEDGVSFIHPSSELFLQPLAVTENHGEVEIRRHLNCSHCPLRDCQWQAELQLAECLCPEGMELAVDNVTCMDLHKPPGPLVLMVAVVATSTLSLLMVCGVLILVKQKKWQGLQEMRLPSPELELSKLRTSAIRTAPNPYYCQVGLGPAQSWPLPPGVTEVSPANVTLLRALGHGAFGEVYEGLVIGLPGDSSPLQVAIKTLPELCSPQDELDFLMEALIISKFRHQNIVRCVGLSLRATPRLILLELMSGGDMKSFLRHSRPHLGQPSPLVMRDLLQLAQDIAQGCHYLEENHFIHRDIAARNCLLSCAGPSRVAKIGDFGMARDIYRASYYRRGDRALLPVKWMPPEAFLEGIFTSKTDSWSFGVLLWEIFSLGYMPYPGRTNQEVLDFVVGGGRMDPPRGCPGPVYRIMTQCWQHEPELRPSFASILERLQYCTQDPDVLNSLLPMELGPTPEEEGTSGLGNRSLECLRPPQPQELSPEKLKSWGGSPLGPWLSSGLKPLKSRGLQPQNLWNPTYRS
Chain of NUAK family SNF1-like kinase 2 (Homo sapiens) (Q9H093 whole entry, the tested form may be a part): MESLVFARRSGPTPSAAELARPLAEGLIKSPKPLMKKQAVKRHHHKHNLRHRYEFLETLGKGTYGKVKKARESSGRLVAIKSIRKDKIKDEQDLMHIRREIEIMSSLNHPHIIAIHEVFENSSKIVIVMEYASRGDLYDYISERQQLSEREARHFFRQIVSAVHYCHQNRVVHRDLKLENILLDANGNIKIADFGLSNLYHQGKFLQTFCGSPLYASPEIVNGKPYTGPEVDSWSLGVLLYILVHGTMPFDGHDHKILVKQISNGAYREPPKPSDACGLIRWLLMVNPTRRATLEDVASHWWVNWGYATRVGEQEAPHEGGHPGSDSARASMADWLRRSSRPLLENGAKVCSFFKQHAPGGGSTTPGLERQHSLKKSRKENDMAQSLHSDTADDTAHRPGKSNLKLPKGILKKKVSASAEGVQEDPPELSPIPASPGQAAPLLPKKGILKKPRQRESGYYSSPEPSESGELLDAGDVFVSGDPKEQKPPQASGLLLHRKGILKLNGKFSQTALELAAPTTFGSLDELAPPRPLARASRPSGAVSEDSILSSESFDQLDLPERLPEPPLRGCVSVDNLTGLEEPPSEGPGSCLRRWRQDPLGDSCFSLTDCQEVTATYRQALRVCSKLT
Chain of Wee1-like protein kinase 2 (Homo sapiens) (P0C1S8 whole entry, looked up, the tested form may be a part, canonical isoform): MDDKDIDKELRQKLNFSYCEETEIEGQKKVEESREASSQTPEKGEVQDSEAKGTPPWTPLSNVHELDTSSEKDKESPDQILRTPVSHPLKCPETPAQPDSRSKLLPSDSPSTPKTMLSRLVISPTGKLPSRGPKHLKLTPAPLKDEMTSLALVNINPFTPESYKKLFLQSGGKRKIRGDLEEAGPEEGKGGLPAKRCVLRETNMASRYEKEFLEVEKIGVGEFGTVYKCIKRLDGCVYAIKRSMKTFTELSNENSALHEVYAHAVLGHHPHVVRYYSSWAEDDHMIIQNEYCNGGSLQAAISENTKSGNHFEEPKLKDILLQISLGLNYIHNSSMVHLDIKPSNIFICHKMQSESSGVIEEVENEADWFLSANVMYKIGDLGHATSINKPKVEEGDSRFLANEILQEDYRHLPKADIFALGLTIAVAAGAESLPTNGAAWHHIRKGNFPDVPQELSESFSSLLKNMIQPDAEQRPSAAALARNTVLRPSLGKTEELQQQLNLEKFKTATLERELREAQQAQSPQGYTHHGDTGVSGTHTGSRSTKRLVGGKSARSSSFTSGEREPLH
Chain of CDK9/cyclin T1 (O60563 whole entry, the tested form may be a part): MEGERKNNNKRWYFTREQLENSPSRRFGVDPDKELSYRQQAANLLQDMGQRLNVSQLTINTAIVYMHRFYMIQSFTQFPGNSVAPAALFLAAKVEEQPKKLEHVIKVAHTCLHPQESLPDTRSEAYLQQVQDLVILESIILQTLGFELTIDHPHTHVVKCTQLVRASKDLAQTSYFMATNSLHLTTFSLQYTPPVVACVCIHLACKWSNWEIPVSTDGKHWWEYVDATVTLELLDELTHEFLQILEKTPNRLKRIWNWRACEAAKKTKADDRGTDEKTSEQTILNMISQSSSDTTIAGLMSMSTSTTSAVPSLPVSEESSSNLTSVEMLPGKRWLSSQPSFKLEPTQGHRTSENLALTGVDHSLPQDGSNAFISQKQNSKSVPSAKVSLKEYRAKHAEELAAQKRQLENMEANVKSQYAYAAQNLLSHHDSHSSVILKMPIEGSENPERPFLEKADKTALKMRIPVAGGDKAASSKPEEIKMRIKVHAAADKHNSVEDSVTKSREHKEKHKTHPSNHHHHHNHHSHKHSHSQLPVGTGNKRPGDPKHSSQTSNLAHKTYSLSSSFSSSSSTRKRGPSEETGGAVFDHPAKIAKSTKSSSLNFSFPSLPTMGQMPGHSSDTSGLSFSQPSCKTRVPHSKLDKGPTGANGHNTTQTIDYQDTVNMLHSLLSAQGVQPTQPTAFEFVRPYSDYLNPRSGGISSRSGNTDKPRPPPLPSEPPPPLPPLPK
Chain of CDK9/cyclin T1 (P50750 whole entry, the tested form may be a part): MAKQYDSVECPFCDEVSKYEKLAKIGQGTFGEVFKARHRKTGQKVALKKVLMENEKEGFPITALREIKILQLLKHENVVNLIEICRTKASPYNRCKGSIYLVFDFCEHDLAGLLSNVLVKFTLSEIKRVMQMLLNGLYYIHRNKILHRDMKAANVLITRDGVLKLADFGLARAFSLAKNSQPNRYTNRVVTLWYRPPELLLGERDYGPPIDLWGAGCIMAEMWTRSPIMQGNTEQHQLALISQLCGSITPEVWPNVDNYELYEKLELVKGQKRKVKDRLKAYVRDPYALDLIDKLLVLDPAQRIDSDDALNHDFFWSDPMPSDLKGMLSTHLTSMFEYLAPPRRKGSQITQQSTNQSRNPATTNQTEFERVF
Chain of Inhibitor of nuclear factor kappa-B kinase subunit alpha (Homo sapiens) (O15111 whole entry, the tested form may be a part): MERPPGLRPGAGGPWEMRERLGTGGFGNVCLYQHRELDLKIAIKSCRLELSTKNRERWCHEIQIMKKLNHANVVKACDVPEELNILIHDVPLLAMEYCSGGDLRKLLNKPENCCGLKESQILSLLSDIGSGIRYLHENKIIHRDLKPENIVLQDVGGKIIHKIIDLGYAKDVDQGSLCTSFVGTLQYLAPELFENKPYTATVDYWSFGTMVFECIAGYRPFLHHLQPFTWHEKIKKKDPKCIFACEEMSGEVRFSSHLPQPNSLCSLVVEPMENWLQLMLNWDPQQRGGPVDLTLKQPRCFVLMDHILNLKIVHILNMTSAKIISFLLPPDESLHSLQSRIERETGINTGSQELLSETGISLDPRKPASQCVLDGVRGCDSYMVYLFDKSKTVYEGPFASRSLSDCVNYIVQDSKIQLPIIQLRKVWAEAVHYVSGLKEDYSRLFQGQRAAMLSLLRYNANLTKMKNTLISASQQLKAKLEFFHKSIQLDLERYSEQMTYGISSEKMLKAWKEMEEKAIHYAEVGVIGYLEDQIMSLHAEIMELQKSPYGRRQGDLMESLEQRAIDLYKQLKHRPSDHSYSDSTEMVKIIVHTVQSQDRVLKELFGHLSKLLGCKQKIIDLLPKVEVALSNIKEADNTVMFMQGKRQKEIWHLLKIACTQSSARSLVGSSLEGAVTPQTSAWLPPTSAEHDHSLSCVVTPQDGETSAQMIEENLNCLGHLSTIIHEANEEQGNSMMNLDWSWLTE
Chain of Serine/threonine-protein kinase SIK1 (Homo sapiens) (P57059 whole entry, the tested form may be a part): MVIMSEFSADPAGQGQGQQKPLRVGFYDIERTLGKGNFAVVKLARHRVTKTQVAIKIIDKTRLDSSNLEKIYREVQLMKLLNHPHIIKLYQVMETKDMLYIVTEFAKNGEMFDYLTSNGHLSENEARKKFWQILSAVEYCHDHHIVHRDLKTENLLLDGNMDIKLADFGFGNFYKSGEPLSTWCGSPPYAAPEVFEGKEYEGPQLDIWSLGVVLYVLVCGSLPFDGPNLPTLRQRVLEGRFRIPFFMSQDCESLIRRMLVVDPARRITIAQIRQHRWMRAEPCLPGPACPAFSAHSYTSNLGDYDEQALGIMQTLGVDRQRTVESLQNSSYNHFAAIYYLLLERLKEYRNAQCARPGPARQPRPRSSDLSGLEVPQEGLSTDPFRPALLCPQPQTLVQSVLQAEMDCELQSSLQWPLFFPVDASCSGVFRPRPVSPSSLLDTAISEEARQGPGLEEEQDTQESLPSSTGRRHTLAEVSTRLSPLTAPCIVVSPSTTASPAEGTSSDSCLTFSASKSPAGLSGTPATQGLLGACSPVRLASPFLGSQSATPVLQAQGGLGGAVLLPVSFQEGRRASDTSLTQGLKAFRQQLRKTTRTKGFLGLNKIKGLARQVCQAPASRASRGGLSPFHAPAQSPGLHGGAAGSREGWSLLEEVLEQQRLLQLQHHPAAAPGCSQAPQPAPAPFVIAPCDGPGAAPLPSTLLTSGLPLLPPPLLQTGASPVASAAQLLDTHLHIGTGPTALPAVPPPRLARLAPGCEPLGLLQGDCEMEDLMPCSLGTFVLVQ

COCCN[C@H]1CC[C@H](Nc2cc(-c3csc(NCC4(C#N)CCOCC4)n3)c(Cl)cn2)CC1
Activity [1]: 95% | Activity [2]: 87% | Activity [3]: 89% | Activity [4]: 89% | Activity [5]: 98% | Activity [6]: 91% | Activity [7]: 100% | Activity [8]: 100% | Activity [9]: 95% | Activity [10]: 76% | Activity [11]: 100% | Activity [12]: 100% | IC50 [13]: 1 nM | Activity [14]: 94% | Activity [15]: 89% | Activity [16]: 98% | Activity [17]: 93% | Activity [18]: 100% | Activity [19]: 83% | Activity [20]: 92%
